We go through eight compounds from ChEMBL document CHEMBL4138165, “Design, synthesis and biological evaluation of new β-carboline-bisindole compounds as DNA binding, photocleavage agents and topoisomerase I inhibitors” (Eur J Med Chem, 2018).

The target in data set [1] is T1, Topoisomerase I (Bos taurus) (UniProt Q2HPH0).
T1 sequence (whole entry): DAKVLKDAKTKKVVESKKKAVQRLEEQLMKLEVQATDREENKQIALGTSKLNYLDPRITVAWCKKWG
Nature of the data set: Inhibition of calf thymus DNA topoisomerase 1 at 20 uM using pBR322 DNA as substrate after 30 mins by agarose gel electrophoresis method.

The subject of data set [2] is Calf thymus DNA. Kind of data set: Binding affinity to calf thymus double stranded DNA at 5 uM by ostwald viscometer. Format: nucleic-acid assay. Particulars: Bos taurus.
Data set [3] relates to A549. Nature of the data set: Antiproliferative activity against human A549 cells after 48 hrs by MTT assay. Particulars: A549, 48 h. Format: functional, cell-based. On the technique in general: Formazan colour is commonly taken as a measure of viable cells.
In data set [4] the test system is DU-145. Kind of data set: Antiproliferative activity against human DU145 cells after 48 hrs by MTT assay. Type of data set: functional, cell-based. Particulars: DU-145, 48 h.
Data set [5] concerns HeLa. Kind of data set: Antiproliferative activity against human HeLa cells after 48 hrs by MTT assay. Format: functional, cell-based.
In data set [6] the test system is MCF7. Kind of data set: Antiproliferative activity against human MCF7 cells after 48 hrs by MTT assay. Format: functional, cell-based. Particulars: MCF7, 48 h.
The test system of data set [7] is NIH3T3. Nature of the data set: Antiproliferative activity against mouse NIH/3T3 cells after 48 hrs by MTT assay. Format: functional, cell-based. Conditions: NIH3T3, 48 h.
Data set [8] has as its system DNA. Nature of the data set: Induction of Escherichia coli pBR322 DNA cleavage at 20 uM incubated in dark condition by agarose gel electrophoresis. Type of data set: nucleic-acid assay. In short, it runs like this: (§1)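 pBR322 plasmid DNA was incubated with 20 µM ligand, either in the dark or under UV-light irradiation for 1 h. Products were separated by gel electrophoresis. Irradiated DNA solution alone served as the control.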

The subject of data set [9] is DNA. Nature of the data set: Induction of Escherichia coli pBR322 DNA cleavage at 20 uM incubated in presence of UV-light for 1 hr by agarose gel electrophoresis. Type of data set: nucleic-acid assay. In short, it runs like this:
as §1

Active and inactive are the calls of the source. The calls are words filed in the database; no cut-off is given here.

Regarding `CC[C@@]1(O)C(=O)OCc2c1cc1n(c2=O)Cc2cc3ccccc3nc2-1`, the inhibition result in data set [1] was “Active”.
On to `CC[n+]1c(-c2ccccc2)c2cc(N)ccc2c2ccc(N)cc21`, for which the result in data set [2] was Active.
The term IC50 denotes the point on the concentration scale where inhibition reaches its midpoint. Regarding `O=[N+]([O-])c1ccc2[nH]cc(C(c3cc4c([nH]c5ccccc54)c(-c4ccc(F)cc4)n3)c3c[nH]c4ccc([N+](=O)[O-])cc34)c2c1`, the half-inhibitory concentration (IC50) came to 6.32 µM in data set [3]; 1.92 µM in [4]; 12.8 µM in data set [5]; 14.4 µM in data set [6]; 64.2 µM in [7]. For the same compound, the inhibition entry in data set [1] is “Active”. In data set [8], the Activity entry is “Not Active”. Moreover, the outcome in data set [9] was inactive.
For the compound `CCOc1ccc(-c2nc3cc(-c4nc5cc(N6CCN(C)CC6)ccc5[nH]4)ccc3[nH]2)cc1`, the result in data set [2] was inactive.
For the compound `Cc1ccc(-c2nc(C(c3c[nH]c4ccc(F)cc34)c3c[nH]c4ccc(F)cc34)cc3c2[nH]c2ccccc23)cc1`, the 50% inhibitory concentration (IC50) in data set [3] amounted to 14.2 µM; in [4] it was 5.81 µM; in data set [5], 12.4 µM; in data set [6], 14.2 µM; in [7], 66.2 µM.
As for `Cc1[nH]c2ccc([N+](=O)[O-])cc2c1C(c1cc2c([nH]c3ccccc32)c(-c2ccc(F)cc2)n1)c1c(C)[nH]c2ccc([N+](=O)[O-])cc12`, the IC50 in data set [3] was 18.6 µM; in data set [4], 16.9 µM; in data set [5], 31.5 µM; in [6] it was 27.7 µM; in data set [7], 102 µM.
Consider `COc1ccc(-c2nc(C(c3c[nH]c4ccccc34)c3c[nH]c4ccccc34)cc3c2[nH]c2ccccc23)cc1`, for which the half-maximal inhibitory concentration (IC50) in data set [3] worked out at 13.5 µM; in data set [4] it was 12.8 µM; in data set [5], 26.2 µM; in data set [6], 38.1 µM; in data set [7] it was 83.2 µM.
`COc1cc(-c2nc(C(c3c[nH]c4ccc([N+](=O)[O-])cc34)c3c[nH]c4ccc([N+](=O)[O-])cc34)cc3c2[nH]c2ccccc23)cc(OC)c1OC`: the 50% inhibitory concentration (IC50) in data set [3] came to 17.1 µM; in data set [4], 11.9 µM; in [5] it was 14.2 µM; in data set [6] it was 16.3 µM; in data set [7], 128 µM.
